Experimental data gathered from unrelated publications.
Protocols differ between the studies behind these lines.
Target: Ephrin type-B receptor 1 (EPHB1, Homo sapiens, UniProt P54762)
Residues used in one study (P54762 18-984): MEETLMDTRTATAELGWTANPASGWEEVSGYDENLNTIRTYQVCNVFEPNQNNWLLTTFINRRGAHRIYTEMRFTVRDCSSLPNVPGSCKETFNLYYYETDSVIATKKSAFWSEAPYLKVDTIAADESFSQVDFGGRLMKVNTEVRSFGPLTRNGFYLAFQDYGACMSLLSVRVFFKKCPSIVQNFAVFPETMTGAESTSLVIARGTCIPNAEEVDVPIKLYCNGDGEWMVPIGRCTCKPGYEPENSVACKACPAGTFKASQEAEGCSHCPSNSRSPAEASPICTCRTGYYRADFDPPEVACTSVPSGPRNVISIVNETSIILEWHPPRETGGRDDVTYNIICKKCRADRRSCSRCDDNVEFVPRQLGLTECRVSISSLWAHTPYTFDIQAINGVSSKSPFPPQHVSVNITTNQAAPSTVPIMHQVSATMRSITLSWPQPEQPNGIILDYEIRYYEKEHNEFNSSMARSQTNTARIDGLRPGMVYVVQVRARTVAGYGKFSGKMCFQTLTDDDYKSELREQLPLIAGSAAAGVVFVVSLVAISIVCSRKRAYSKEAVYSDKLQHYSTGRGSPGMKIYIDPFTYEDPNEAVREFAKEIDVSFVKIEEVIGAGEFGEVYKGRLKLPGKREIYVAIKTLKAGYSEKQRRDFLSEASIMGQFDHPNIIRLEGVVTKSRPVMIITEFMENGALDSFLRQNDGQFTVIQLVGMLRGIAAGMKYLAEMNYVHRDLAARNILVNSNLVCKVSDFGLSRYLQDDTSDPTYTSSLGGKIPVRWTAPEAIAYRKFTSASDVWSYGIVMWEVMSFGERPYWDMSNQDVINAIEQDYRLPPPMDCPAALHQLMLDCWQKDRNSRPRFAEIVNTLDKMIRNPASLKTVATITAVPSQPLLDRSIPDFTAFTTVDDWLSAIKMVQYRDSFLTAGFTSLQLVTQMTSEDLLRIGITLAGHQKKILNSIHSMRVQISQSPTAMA

Compound	test	conditions	quantity	result
COc1cc(Nc2ncc(F)c(Nc3ccc4c(n3)NC(=O)C(C)(C)O4)n2)cc(OC)c1OC	binding, competition with immobilised ligand	10 µM	inhibition	96%
C#Cc1n[nH]c2c(-c3cn(C(C)c4ccccn4)c(=O)[nH]c3=O)cc(F)cc12 (stereo not drawn)	enzyme activity, inhibitor	1 µM	inhibition	4.9%
Nc1ncc(-c2nc(N3CCOCC3)nc(N3CCOCC3)n2)c(C(F)F)n1	cell-free assay, competition with immobilised ligand	10 µM	remaining binding	98%
Cn1cc(-c2cccc(N3CCc4c(sc5c4CC(C)(C)C5)C3=O)c2CO)cc(Nc2ccncn2)c1=O	enzyme activity, inhibitor	1 µM	inhibition	4%
C#Cc1n[nH]c2c(-c3cn([C@@H](C)c4ccccc4)c(=O)[nH]c3=O)cc(F)cc12	enzyme activity, inhibitor	0.1 µM	inhibition	1.9%
N#CC1(c2ccccn2)CCN(Cc2cc(C(=O)O)c(=O)n3ccccc23)CC1	cell-free assay, competition with immobilised ligand	1 µM	remaining binding	100%
Cc1nn(C)cc1-c1nc2c(N3CCN(Cc4ccc(Cl)cc4)CC3)c(Cl)cnc2[nH]1	binding, competition with immobilised ligand	1 µM	remaining binding	100%
Cn1cncc1[C@](O)(COc1ccc(C#N)cc1-c1ccc(OC(F)(F)F)cc1)c1ccc(C#N)cc1	cell-free assay, competition with immobilised ligand	1 µM	remaining binding	98%
O=c1[nH]c2ccccc2n1C1CCN(Cc2ccc(-c3[nH]c4cc5ncnc5cc4nc3-c3ccccc3)cc2)CC1	cell-free assay	0.5 µM	remaining signal	104%
Cn1cc(-c2cc(F)cc(N3CCn4c(cc5c4CCCC5)C3=O)c2CO)cc(Nc2ccc(N3CCN(C4COC4)CC3)cn2)c1=O	enzyme activity, inhibitor	0.1 µM	inhibition	6%
COc1ncccc1-c1cnn2ccc(N3CCN(C(=O)OC(C)C)CC3)nc12	binding, competition with immobilised ligand	1 µM	remaining binding	100%
CC(C)(C)c1cc(C=C(C#N)C#N)cc(Br)c1O	enzyme activity, inhibitor	0.5 µM	remaining activity	114%
